The text below walks through data of the array DNA melting data of Ke et al. (doi:10.1101/2024.01.08.574731).

Series [1] can be described thus: folding enthalpy; higher = less favourable; fluorescence melt of hairpins on a sequencing array, two-state fit. The settings on record: sodium 0.088 M. An outline of the steps: (§1)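 Melting temperature and folding enthalpy were obtained by bootstrapped two-state fitting. Fits used Cy3 fluorescence of library hairpins with annealed Cy3 and quencher oligos on a sequenced MiSeq flow cell, imaged in 50 mM Na-HEPES pH 8.0, 25 mM NaCl in 2.5 °C steps up to 60 °C and normalised to pre-quench Cy3 and control constructs. Four replicates were combined by inverse-variance weighting, and fitted temperatures were raised by 9.35 °C to match UV melts.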

Series [2] in a line: melting temperature; fluorescence melt of hairpins on a sequencing array, two-state fit, raised by 9.35 °C to match UV melts. The settings on record: sodium 0.088 M. An outline of the steps: as §1

As to GCTAACGAAAGTTCGAGC ((((((....)))..))), the folding enthalpy in series [1] was -14.9 kcal/mol. Further, the Tm in series [2] turned out to be 32.5 °C.
For GCTAACGAAAGTTGGAGC ((((((....)))..))) the same measures were -19.9 kcal/mol and 33.1 °C.
Consider GCTAACGGAAACGTTAGC (((((((....))))))), for which the folding enthalpy in series [1] was -47.9 kcal/mol. In addition, the Tm in series [2] came to 66.2 °C.
As to GCTAAGCCGAAAGGCAGC (((..(((....)))))), the folding enthalpy in series [1] was -18.6 kcal/mol. In series [2], the Tm is 50 °C.
For GCTAAGCGAAAGCCAAGC (((..((....))..))) the same measures were -20.3 kcal/mol and 38 °C.
For GCTAAGCGAAAGCGCAGC (((..((....))..))) the same measures were -30.2 kcal/mol and 66.5 °C.
GCTAAGCGAAAGCTACGC ((..(((....)))..)): the folding enthalpy in series [1] was -13.2 kcal/mol. Moreover, the Tm in series [2] stood at 39.2 °C.
For GCTAAGGAAACTTAGC ((((((....)))))) the same measures were -24.6 kcal/mol and 52 °C.
For GCTAAGGCGAAAGCCAGC (((..(((....)))))) the same measures were -16 kcal/mol and 48.6 °C.
With GCTACACGAAAGTGGAGC (((.(((....))).))), the folding enthalpy in series [1] was -43.5 kcal/mol. For the same sequence, the Tm in series [2] is 67 °C.
The corresponding values for GCTACAGGAAACCGTAGC (((((.(....).))))) are -31.6 kcal/mol and 47.7 °C.
The corresponding values for GCTACAGGAAACTATAGC ((((.((....)).)))) are -12.1 kcal/mol and 31.7 °C.
GCTACCGAAAGGTAAGC ((((((....))).))): the folding enthalpy in series [1] is -35 kcal/mol. Also, the Tm in series [2] is 53.2 °C.
The corresponding values for GCTACCGAAAGGTGAGC ((((((....))).))) are -23.3 kcal/mol and 51 °C.
The corresponding values for GCTACCGAAAGGTGGAGC ((((((....)))..))) are -15.3 kcal/mol and 41.3 °C.
Turning to GCTACCGAAAGGTGTAGC ((((((....)))..))), the folding enthalpy in series [1] is -21.7 kcal/mol. In addition, the Tm in series [2] is 47.1 °C.
Take GCTACCGGAAACGATAGC ((((.((....)).)))): the folding enthalpy in series [1] is -31.6 kcal/mol. The Tm in series [2] was determined as 43.7 °C.
On to GCTACGCCGAAAGGCAGC (((..(((....)))))), for which the folding enthalpy in series [1] was -11.9 kcal/mol. In series [2], the Tm worked out at 42.3 °C.
For GCTACGCGAAAGCACAGC (((..((....))..))) the same measures were -21.2 kcal/mol and 46.5 °C.
As to GCTACGCGAAAGCGTCGC ((.((((....)))).)), the folding enthalpy in series [1] is -19.3 kcal/mol. In addition, the Tm in series [2] was 57.7 °C.
The corresponding values for GCTACGCGAAAGCGTTGC ((.((((....)))).)) are -27.2 kcal/mol and 65 °C.
Regarding GCTACGGGAAACCGTAGC (((((((....))))))), in series [1], the folding enthalpy is -38.1 kcal/mol. In addition, the Tm in series [2] is 68.8 °C.
For GCTACGGGAAACTGTAGC (((((.(....).))))), the folding enthalpy in series [1] is -48.3 kcal/mol. The Tm in series [2] was determined as 52.1 °C.
For GCTACGGGAAACTGTGGC ((.((.(....).)).)) the same measures were -30.7 kcal/mol and 41.1 °C.
The corresponding values for GCTACTACGAAAGTAAGC (((..(((....)))))) are -13.6 kcal/mol and 29.5 °C.
The corresponding values for GCTAGAGAAATCTAGC ((((((....)))))) are -30.4 kcal/mol and 50.3 °C.
Take GCTAGAGGAAACTCTGGC ((.((((....)))).)): the folding enthalpy in series [1] was -37.9 kcal/mol. The Tm in series [2] is 48 °C.
For GCTAGCACGAAAGTGAGC (((..(((....)))))) the same measures were -17.4 kcal/mol and 35.1 °C.
Turning to GCTAGCCCGAAAGGGAGC (((..(((....)))))), the folding enthalpy in series [1] is -14.3 kcal/mol. Further, the Tm in series [2] worked out at 37.8 °C.
For GCTAGCGAAAGCTCTAGC ((((((....)))..))), in series [1], the folding enthalpy is -15.3 kcal/mol. In series [2], the Tm stood at 38.5 °C.
Regarding GCTAGCGAAAGCTGCAGC ((((((....)))..))), in series [1], the folding enthalpy is -13.2 kcal/mol. In series [2], the Tm is 46 °C.
With GCTAGCGAAAGCTTCAGC ((((((....)))..))), the folding enthalpy in series [1] is -10.9 kcal/mol. Further, in series [2], the Tm worked out at 39.1 °C.
GCTAGCGAAAGCTTTAGC ((((((....)))..))): the folding enthalpy in series [1] was -14 kcal/mol. Besides, the Tm in series [2] is 40.5 °C.
The corresponding values for GCTAGCGCGAAAGCGAGC (((..(((....)))))) are -12.9 kcal/mol and 44.9 °C.
For GCTAGCGGAAACGCCAGC (((.(((....))).))) the same measures were -23.6 kcal/mol and 48.4 °C.
For GCTAGCGGAAACGCTAAC (.(((((....))))).) the same measures were -12.7 kcal/mol and 40 °C.
GCTAGGCGAAAGCATTGC ((.(.((....)).).)): the folding enthalpy in series [1] was -19.2 kcal/mol. Besides, in series [2], the Tm amounted to 42.1 °C.
The corresponding values for GCTAGGCGAAAGCCAGGC ((..(((....)))..)) are -16.8 kcal/mol and 54.9 °C.
For GCTAGGCGAAAGCCCAGC (((.(((....))).))) the same measures were -23.7 kcal/mol and 50.7 °C.
The corresponding values for GCTAGGCGAAAGCGCAGC (((..((....))..))) are -15.8 kcal/mol and 39.6 °C.
On to GCTAGGCGAAAGCGTAGC ((((.((....)).)))), for which, in series [1], the folding enthalpy is -33 kcal/mol. In series [2], the Tm turned out to be 62.8 °C.
For GCTAGGCGAAAGCTCAGC (((..((....))..))) the same measures were -19.6 kcal/mol and 42.9 °C.
On to GCTAGGGCGAAAGCCAGC (((..(((....)))))), for which the folding enthalpy in series [1] is -15 kcal/mol. In series [2], the Tm came to 48 °C.
The corresponding values for GCTAGGGGAAACCCCAGC (((.(((....))).))) are -29.8 kcal/mol and 49.1 °C.
Consider GCTAGTCCGAAAGGAAGC (((..(((....)))))), for which, in series [1], the folding enthalpy is -16.1 kcal/mol. Further, in series [2], the Tm is 30 °C.
As to GCTAGTCGAAAGACAAGC (((.(((....))).))), the folding enthalpy in series [1] was -34.7 kcal/mol. For the same sequence, in series [2], the Tm was found to be 51.8 °C.
Take GCTAGTGGAAACATTGGC ((.(.((....)).).)): in series [1], the folding enthalpy is -10.7 kcal/mol. Also, in series [2], the Tm came out at 28.2 °C.
For GCTATAGGAAACCATAGC (((((.(....).))))) the same measures were -29.8 kcal/mol and 35.6 °C.
Turning to GCTATCCGAAAGGAAGC (((.(((....)))))), the folding enthalpy in series [1] is -23.2 kcal/mol. Moreover, the Tm in series [2] was determined as 46 °C.
On to GCTATCGAAAGATAAAGC ((((((....)))..))), for which the folding enthalpy in series [1] was -23.9 kcal/mol. Besides, in series [2], the Tm came to 33.6 °C.
Take GCTATCGAAAGATTTAGC ((((((....)))..))): in series [1], the folding enthalpy is -19.9 kcal/mol. For the same sequence, in series [2], the Tm worked out at 32.7 °C.
For the sequence GCTATCGGAAACGATGGC ((.((((....)))).)), the folding enthalpy in series [1] was -47.6 kcal/mol. In addition, in series [2], the Tm stood at 52.9 °C.
For GCTATGCGAAAGCAGGGC ((..(((....)))..)) the same measures were -22.2 kcal/mol and 54.8 °C.
For GCTATGCGAAAGCATTGC ((.((((....)))).)) the same measures were -30.2 kcal/mol and 60.3 °C.
